Activity calls are given as the source filed them. The rule behind the calls is not given here.

The target of assay [1] is T1, Pancreatic triacylglycerol lipase (Sus scrofa) (UniProt P00591).
T1 sequence (whole entry): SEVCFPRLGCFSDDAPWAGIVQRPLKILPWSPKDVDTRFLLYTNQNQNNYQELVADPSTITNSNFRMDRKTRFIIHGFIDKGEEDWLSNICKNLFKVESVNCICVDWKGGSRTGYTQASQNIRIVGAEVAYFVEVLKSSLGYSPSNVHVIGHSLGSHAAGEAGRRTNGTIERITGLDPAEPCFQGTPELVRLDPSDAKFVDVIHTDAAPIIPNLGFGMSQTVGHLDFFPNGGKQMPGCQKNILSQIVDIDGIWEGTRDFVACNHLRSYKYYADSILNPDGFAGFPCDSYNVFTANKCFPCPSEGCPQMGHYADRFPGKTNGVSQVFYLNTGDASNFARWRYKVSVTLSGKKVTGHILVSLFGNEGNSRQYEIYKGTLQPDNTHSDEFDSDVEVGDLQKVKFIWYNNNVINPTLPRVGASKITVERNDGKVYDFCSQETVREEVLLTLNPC
Description: Inhibition of porcine pancreatic lipase at 400:1 molar excess compound concentration preincubated for 120 mins at 25 degreeC.

Assay [2] has as its target T2, Pancreatic triacylglycerol lipase (Homo sapiens) (UniProt P16233).
T2 sequence (whole entry): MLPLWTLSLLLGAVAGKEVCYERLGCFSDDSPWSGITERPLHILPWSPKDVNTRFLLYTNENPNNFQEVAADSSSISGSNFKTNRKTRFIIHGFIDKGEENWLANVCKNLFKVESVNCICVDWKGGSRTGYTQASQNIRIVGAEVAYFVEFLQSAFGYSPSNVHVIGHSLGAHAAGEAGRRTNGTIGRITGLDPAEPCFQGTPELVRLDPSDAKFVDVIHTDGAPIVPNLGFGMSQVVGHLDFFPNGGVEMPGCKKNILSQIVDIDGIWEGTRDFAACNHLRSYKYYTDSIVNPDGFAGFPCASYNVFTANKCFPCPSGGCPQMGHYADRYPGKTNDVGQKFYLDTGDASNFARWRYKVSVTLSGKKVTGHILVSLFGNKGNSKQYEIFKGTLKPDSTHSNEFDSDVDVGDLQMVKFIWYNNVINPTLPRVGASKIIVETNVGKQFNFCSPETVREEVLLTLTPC
Description: Inhibition of human pancreatic lipase at 400:1 molar excess compound concentration preincubated for 120 mins at 25 degreeC.

Assay [3] addresses T2, Pancreatic triacylglycerol lipase (Homo sapiens). Description: Inhibition of human pancreatic lipase at 400:1 molar excess compound concentration preincubated for 30 mins at 25 degreeC relative to control. The method in brief: (§1)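 Pancreatic lipase from human pancreatic juice (54 µg/mL HPL stock) or porcine pancreatic extract (32 µg/mL PPL stock) was held in 10 mM MES pH 7.0, 150 mM NaCl. It was pre-incubated with inhibitor from DMSO stock for 30 min at 25 °C with 4 mM NaTDC at varied molar excess. Residual activity was read by pH-stat on tributyrin at 37 °C, pH 8.0, with 2 mM CaCl₂ and 4 mM NaTDC. x_I50 was taken from residual activity; DMSO-only controls were run.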

For assay [4], the target named is T3, Gastric triacylglycerol lipase (Canis lupus familiaris) (UniProt P80035).
T3 sequence (whole entry): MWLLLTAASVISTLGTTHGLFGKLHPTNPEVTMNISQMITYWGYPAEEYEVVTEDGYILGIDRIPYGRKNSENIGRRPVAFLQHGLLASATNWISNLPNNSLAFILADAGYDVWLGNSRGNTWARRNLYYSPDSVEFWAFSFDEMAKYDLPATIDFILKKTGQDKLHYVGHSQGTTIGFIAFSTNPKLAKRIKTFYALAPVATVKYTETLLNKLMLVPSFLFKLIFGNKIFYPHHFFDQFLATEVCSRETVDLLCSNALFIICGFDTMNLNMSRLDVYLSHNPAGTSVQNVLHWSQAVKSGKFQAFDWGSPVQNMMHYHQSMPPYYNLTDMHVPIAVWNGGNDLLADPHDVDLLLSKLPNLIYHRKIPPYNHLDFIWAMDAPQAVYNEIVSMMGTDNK
Briefly: Inhibition of recombinant dog gastric lipase at 4:1 molar excess compound concentration preincubated for 30 mins at 25 degreeC relative to control.

Assay [5] has as its target T1, Pancreatic triacylglycerol lipase (Sus scrofa). Description: Inhibition of porcine pancreatic lipase at 400:1 molar excess compound concentration preincubated for 30 mins at 25 degreeC relative to control. Put shortly: as §1
Assay [6] deals with T4, Pancreatic lipase-related protein 2 (Cavia porcellus) (UniProt P81139).
T4 sequence (whole entry): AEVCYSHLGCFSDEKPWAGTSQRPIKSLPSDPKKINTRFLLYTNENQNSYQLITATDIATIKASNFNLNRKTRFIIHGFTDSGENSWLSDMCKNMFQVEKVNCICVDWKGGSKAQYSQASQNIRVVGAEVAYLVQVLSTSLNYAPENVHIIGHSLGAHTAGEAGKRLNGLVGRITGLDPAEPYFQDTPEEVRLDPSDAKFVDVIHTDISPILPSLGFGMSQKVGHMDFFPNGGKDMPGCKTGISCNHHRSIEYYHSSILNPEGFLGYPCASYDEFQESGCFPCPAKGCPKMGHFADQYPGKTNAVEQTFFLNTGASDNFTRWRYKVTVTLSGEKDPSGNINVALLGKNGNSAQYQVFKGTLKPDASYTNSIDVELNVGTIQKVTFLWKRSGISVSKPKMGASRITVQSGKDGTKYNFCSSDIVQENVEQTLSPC
Description: Inhibition of recombinant guinea pig PL-RP2 expressed in Aspergillus oryzae at 20:1 molar excess compound concentration preincubated for 30 mins at 25 degreeC relative to control.

The target of assay [7] is T4, Pancreatic lipase-related protein 2 (Cavia porcellus). Description: Inhibition of recombinant guinea pig PL-RP2 expressed in Aspergillus oryzae preincubated for 30 mins at 25 degreeC.
Assay [8] has the same target. Briefly: Inhibition of recombinant guinea pig PL-RP2 expressed in Aspergillus oryzae at 4:1 molar excess compound concentration preincubated for 30 mins at 25 degreeC relative to control.
Assay [9] has as its target T3, Gastric triacylglycerol lipase (Canis lupus familiaris). Briefly: Inhibition of recombinant dog gastric lipase preincubated for 30 mins at 25 degreeC.
Assay [10] concerns the target T1, Pancreatic triacylglycerol lipase (Sus scrofa). Briefly: Inhibition of porcine pancreatic lipase preincubated for 30 mins at 25 degreeC. The method in brief: as §1
The target of assay [11] is T3, Gastric triacylglycerol lipase (Canis lupus familiaris). Briefly: Inhibition of recombinant dog gastric lipase at 20:1 molar excess compound concentration preincubated for 30 mins at 25 degreeC relative to control.
Assay [12] deals with T2, Pancreatic triacylglycerol lipase (Homo sapiens). Briefly: Inhibition of human pancreatic lipase preincubated for 30 mins at 25 degreeC. The method in brief: as §1

With `COc1nn(-c2cccc(Oc3ccccc3)c2)c(=O)o1`, the inhibition entry in [1] and in assay [2] was “inactive” in each case. Also, the inhibition in assay [3] is 49.1%.

As to `CCCCOc1nn(-c2cccc(Oc3ccccc3)c2)c(=O)o1`, the inhibition in assay [4] stood at 41.5%; in assay [5] it was 19.7%; in [6], 43.8%; in assay [8], 42.4%; in assay [3], 19.1%; in assay [11], 77.5%. Further, the XI50 in assay [7] was more than 40 molar excess; in assay [9], 5.33 molar excess; in assay [10], more than 400 molar excess; in assay [12], more than 400 molar excess.

As for `CCCCCCCCCCCCOc1nn(-c2cccc(Oc3ccccc3)c2)c(=O)o1`, the inhibition in [4] was 44.1%; in assay [5], 27.9%; in [6], 54.4%; in assay [8], 53.1%; in [3] it was 29.1%; in assay [11], 68.2%. Further, the XI50 in assay [7] was 1.17 molar excess; in assay [9] it was 4.57 molar excess; in assay [10], more than 400 molar excess; in assay [12] it was more than 400 molar excess.

As for `CCCCCCCCOc1nn(-c2cccc(Oc3ccccc3)c2)c(=O)o1`, the inhibition in assay [4] is 53.9%; in assay [5], 19.9%; in assay [6] it was 63%; in assay [8], 62.3%; in [3], 25.7%; in assay [11], 70.5%. Besides, the XI50 was 1.47 molar excess in [7], 3.99 molar excess in assay [9], more than 400 molar excess in assay [10] and more than 400 molar excess in assay [12].

Regarding `CC(C)COc1nn(-c2cccc(Oc3ccccc3)c2)c(=O)o1`, the inhibition came out at 35.2% in assay [4]; 20.6% in assay [5]; 76% in assay [6]; 73.6% in assay [8]; 21.2% in [3]; 69.6% in assay [11]. Moreover, the XI50 in assay [7] is 0.52 molar excess; in assay [9] it was 5.51 molar excess; in [10], more than 400 molar excess; in [12], more than 400 molar excess.

For `COc1nn(-c2ccccc2)c(=O)o1`, the inhibition in assay [5] worked out at 90.6%; in [3], 25.6%. Moreover, the XI50 in assay [12] is more than 400 molar excess.

For `CCOc1nn(-c2cccc(Oc3ccccc3)c2)c(=O)o1`, the inhibition in assay [4] worked out at 33.6%; in [5] it was 19%; in assay [6] it was 27.7%; in assay [8], 27.4%; in assay [3] it was 18.8%; in assay [11], 83%. Also, the XI50 in assay [7] is more than 40 molar excess; in assay [9], 6.08 molar excess; in assay [10], more than 400 molar excess; in assay [12] it was more than 400 molar excess.

`CCCCCCOc1nn(-c2cccc(Oc3ccccc3)c2)c(=O)o1`: the inhibition in assay [4] amounted to 43.5%; in [5] it was 27.2%; in [6], 91.3%; in assay [8] it was 90.7%; in assay [3], 17.1%; in [11], 65.9%. The XI50 in assay [7] is 1.09 molar excess; in assay [9] it was 4.92 molar excess; in assay [10] it was more than 400 molar excess; in assay [12], more than 400 molar excess.

In assay [10], `COc1nn(-c2ccc(Oc3ccccc3)cc2)c(=O)o1` displayed an XI50 of more than 400 molar excess. Besides, the inhibition in [3] was 4%.

In the case of `COCCOc1nn(-c2cccc(Oc3ccccc3)c2)c(=O)o1`, the inhibition worked out at 18.1% in assay [4]; 15.5% in [5]; 67.8% in [6]; 60.3% in assay [8]; 20% in [3]; 69.1% in [11]. For the same compound, the XI50 in assay [7] was 1.7 molar excess; in assay [9], 11.8 molar excess; in assay [10], more than 400 molar excess; in assay [12], more than 400 molar excess.

On to `CCCCC(CC)COc1nn(-c2cccc(Oc3ccccc3)c2)c(=O)o1` (stereo not drawn), for which the inhibition in [4] is 21.6%; in assay [5], 18.9%; in [6], 54.8%; in assay [8], 47.9%; in [3], 22.4%; in [11], 27.6%. Also, the XI50 in [7] is 2.8 molar excess; in assay [9], more than 100 molar excess; in assay [10], more than 400 molar excess; in assay [12] it was more than 400 molar excess.

For the compound `CCCCCCCCCCOc1nn(-c2cccc(Oc3ccccc3)c2)c(=O)o1`, the inhibition stood at 14.6% in assay [4]; 32.5% in assay [5]; 57.4% in assay [6]; 56.4% in assay [8]; 20.1% in assay [3]; 37.7% in assay [11]. For the same compound, the XI50 is 2.72 molar excess in assay [7], more than 100 molar excess in assay [9], more than 400 molar excess in assay [10] and more than 400 molar excess in assay [12].

The term inhibition denotes how much of the control response was suppressed.

Values taken from ChEMBL document CHEMBL4715754, “Slowing down fat digestion and absorption by an oxadiazolone inhibitor targeting selectively gastric lipolysis” (2016).
